What was measured:
Type in all cases: cell-based, human
[1] = test system: neutrophils; experiment: PMA-induced NET formation in neutrophils; details: 100 μM, neutrophils stimulated with 25 nM PMA 3 h
[2] = test system: NETs; experiment: Detection of LL-37 in NETs by immunofluorescence microscopy; details: 100 μM, PMA-induced NETs, antibody specific for native LL-37
How it was run: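 Human neutrophils, hypotonically lysed to remove RBCs, seeded at 1 × 10^5 cells on 1% BSA-treated coverslips, 30 min at 37 °C, 5% CO2. Where indicated, 100 μM PAD inhibitor. NETs induced with 25 nM PMA, 3 h. Fixed in 3.7% paraformaldehyde; mouse anti-LL-37 (1:50, 1 h RT), Alexa-Fluor-647 anti-mouse (1:1000, 45 min), Hoechst 1 μg/mL; imaged at 20×.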

[3] = test system: pDCs; experiment: pDC stimulation with NETs

NC(=O)[C@H](CCCN=C(N)CCl)NC(=O)c1ccccc1 [Cl-A, Cl-amidine]
NET formation and levels of citrullination [1]: reduced both the levels of citrullination (Figure S3) and NET formation | LL-37 fluorescence spots relative to amount of NETs, versus no inhibitor [2]: 3 times | IL-6 in conditioned medium from pDCs treated with NETs generated in the presence of inhibitor ([3]; 100 μM inhibitor, ELISA): substantial amount of IL-6 | MxA expression in pDCs exposed to NETs pre-treated with inhibitor ([3]; NETs from neutrophils given 100 μM inhibitor before PMA, real-time PCR): upregulated markedly

Source: publication PMC5860981 (Journal of immunology (Baltimore, Md. : 1950), 2018)
